# Laboratory results published in ChEMBL document CHEMBL1268838, “The synthesis and biologic evaluation of anti-platelet and cytotoxic β-nitrostyrenes” (Bioorg Med Chem, 2010).
# How the values were obtained:
# [1] = Antiaggregatory activity in human platelets assessed as inhibition of thrombin-induced platelet aggregation preincubated for 3 mins before thrombin challenge by turbidimetry analysis; format: functional, cell-based
# In short: (§1)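 Washed platelets from ACD-anticoagulated blood of drug-free healthy volunteers, resuspended at 3 × 10⁸/ml in Tyrode's solution with Ca²⁺ 2 mM, glucose 11.1 mM and BSA 3.5 mg/ml. Platelets were stirred at 1200 rpm and 37 °C for 3 min with DMSO (0.5%, vehicle) or compound, then the inducer was added. Aggregation was read by light-transmission aggregometry. IC50 is the mean of two independent experiments (TPA lines n = 3).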
# HBL-100 [2] = assay: Cytotoxicity against human HBL100 cells after 72 hrs by MTT assay; format: functional, cell-based; details: HBL-100, 72 h
# In short: (§2)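 MDA-MB-231 breast cancer or HBL-100 non-malignant breast epithelial cells: freshly trypsinized cells seeded at 8000 per well, with compound added from DMSO-diluted stock. After 72 h, attached cells were given MTT (0.5 mg/mL, 1 h) and solubilized in DMSO.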
# [3] = Antiaggregatory activity in human platelets assessed as inhibition of TPA-induced platelet aggregation preincubated for 3 mins before TPA challenge by turbidimetry analysis; format: functional, cell-based; in short: as §1
# [4] = Antiaggregatory activity in human platelets assessed as inhibition of A23187-induced platelet aggregation preincubated for 3 mins before A23187 challenge by turbidimetry analysis; format: functional, cell-based; in short: as §1
# [5] = Antiaggregatory activity in human platelets assessed as inhibition of collagen-induced platelet aggregation preincubated for 3 mins before collagen challenge by turbidimetry analysis; format: functional, cell-based; in short: as §1
# MDA-MB-231 [6] = assay: Cytotoxicity against human MDA-MB-231 cells after 72 hrs by MTT assay; format: functional, cell-based; details: MDA-MB-231, 72 h; in short: as §2
# [7] = test system: Integrin alpha-IIb/beta-3 (Homo sapiens); assay: Inhibition of glycoprotein 2b/3a activation in human platelets assessed as inhibition of thrombin-induced PAC-1 binding preincubated for 3 mins before thrombin challenge after 15 mins by flow cytometry; details: 0.25 h
# HBL-100 [8] = assay: Cytotoxicity against human HBL100 cells at 20 uM after 72 hrs by MTT assay; format: functional; details: HBL-100, 72 h
# MDA-MB-231 [9] = assay: Cytotoxicity against human MDA-MB-231 cells at 20 uM after 72 hrs by MTT assay; format: functional; details: MDA-MB-231, 72 h
SMILES,IC50 [1],IC50 (HBL-100 [2]),IC50 [3],IC50 [4],IC50 [5],IC50 (MDA-MB-231 [6]),Activity [7],inhibition at 20 µM (HBL-100 [8]),inhibition at 20 µM (MDA-MB-231 [9])
COc1cc(/C=C/[N+](=O)[O-])ccc1OC(=O)c1ccc(C(C)(C)C)cc1,0.6 µM,> 20 µM,3.5 µM,1.1 µM,0.6 µM,> 20 µM,Dose-dependent effect,-2.1%,2.5%
COc1cc(/C=C/[N+](=O)[O-])ccc1OC(=O)c1cccc(Cl)c1Cl,0.7 µM,> 20 µM,5.3 µM,3.3 µM,0.6 µM,> 20 µM,Dose-dependent effect,11.5%,-4.9%
